Assay results from ChEMBL document CHEMBL1212693, “Dorsomorphin inhibits BMP signals required for embryogenesis and iron metabolism” (Nat Chem Biol, 2008).
Activity calls are given as the source filed them. The rule behind the calls is not given here.

Tests used:
[1] = species: Danio rerio; assay: Inhibition of BMPR1 in zebrafish assessed as penetrance of normal embryonic axis dorsalization at 5 uM treated at 3 hrs post-fertilization measured at 48 hrs; design: scale not given: the % may be the effect or the level left
[2] = species: Danio rerio; assay: Inhibition of BMPR1 in zebrafish assessed as penetrance of moderate embryonic axis dorsalization at 10 uM treated at 6 to 8 hrs post-fertilization measured at 48 hrs; design: scale not given: the % may be the effect or the level left
Outline: (§1)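 Compound added at the stated times and concentrations. Gross morphology scored visually at up to 48 h.p.f. for dorsalization of the embryonic axis.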

[3] = species: Danio rerio; assay: Toxicity in zebrafish assessed as survivability at 10 uM treated at 3 hrs post-fertilization measured at 48 hrs; format: organism-based; settings: in vivo
[4] = species: Danio rerio; assay: Inhibition of BMPR1 in zebrafish assessed as severity of embryonic axis dorsalization at 10 uM treated at 2 to 8 hrs post-fertilization measured at 48 hrs; design: scale not given: the % may be the effect or the level left
[5] = (§2) Inhibition of BMPR1-mediated Smad-1 phosphorylation in BMP4-stimulated mouse PASMC treated 30 mins before BMP4 challenge measured after 30 mins by immunoblot analysis
Outline: (§3)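 Mouse PASMCs were held 24 h in 0.5% FCS RPMI, preincubated 30 min with a dose range of compound, then stimulated 30 min with BMP4. Phospho-SMAD1/5/8 and phospho-p38 were detected by immunoblot and quantitated by phosphorimager (RLU). IC50 was derived from a Hill plot of phospho-SMAD1/5/8 inhibition.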

[6] = species: Mus musculus; assay: as §2; outline: as §3
[7] = species: Danio rerio; assay: Inhibition of BMPR1 in zebrafish assessed as penetrance of normal embryonic axis dorsalization at 10 uM treated at 3 hrs post-fertilization measured at 48 hrs; design: scale not given: the % may be the effect or the level left
[8] = species: Mus musculus; assay: Inhibition of BMPR1-mediated Smad-8 phosphorylation in BMP4-stimulated mouse PASMC at 100 to 200 ng/ml treated 30 mins before BMP4 challenge measured after 30 mins by immunoblot analysis
Outline: (§4)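 Mouse PASMCs were held 24 h in RPMI with 0.5% FCS. They were preincubated 30 min with test agent, noggin or vehicle, then exposed to recombinant BMP4 for 30 min. SDS lysates were immunoblotted for phospho-SMAD1/5/8 and bands quantified by phosphorimager. Dose-dependence was fitted as a Hill plot.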

[9] = species: Danio rerio; assay: Inhibition of BMPR1 in zebrafish assessed as penetrance of mild embryonic axis dorsalization at 10 uM treated continuously from 6 hrs post-fertilization measured at 48 hrs; design: scale not given: the % may be the effect or the level left; outline: as §1
[10] = species: Danio rerio; assay: Inhibition of BMPR1 in zebrafish assessed as penetrance of normal embryonic axis dorsalization at 10 uM treated at 4 to 8 hrs post-fertilization measured at 48 hrs; design: scale not given: the % may be the effect or the level left
[11] = tested on: Hep 3B2; assay: Inhibition of BMPR1-mediated hepcidin mRNA expression in IL6-stimulated human Hep3B cells at 10 uM treated 30 mins before IL6 challenge measured after 6 hrs by qRT-PCR analysis; format: cell-based
Outline: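 Hep3B cells were incubated in α-MEM with 1% FCS for 6 h, with human IL-6 (100 ng ml−1) or without, together with compound or vehicle. After Trizol RNA extraction, hepcidin and Id1 mRNA were quantified by qRT-PCR. Values were normalised to 18S rRNA or β-actin mRNA, and measurements were in triplicate.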

[12] = species: Danio rerio; assay: Inhibition of BMPR1 in zebrafish assessed as penetrance of moderate embryonic axis dorsalization at 7.5 uM treated at 3 hrs post-fertilization measured at 48 hrs; design: scale not given: the % may be the effect or the level left
[13] = species: Mus musculus; assay: Inhibition of BMPR1-mediated Smad-1 phosphorylation in BMP7-stimulated mouse BMPR2 deficient PASMC at 4 uM treated 30 mins before BMP7 challenge measured after 30 mins by immunoblot analysis
Outline: (§5)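 PASMCs (wild-type or BMPR-II–deficient) were kept 24 h in RPMI with 0.5% FCS, preincubated 30 min with compound or vehicle, then stimulated 30 min with recombinant BMP (10 ng ml−1). Extracts in SDS-lysis buffer were immunoblotted for phospho-SMAD1/5/8, with total SMAD1 and α-tubulin as loading controls. Bands were quantitated by phosphorimager.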

[14] = species: Danio rerio; assay: Inhibition of BMPR1 in zebrafish assessed as penetrance of mild embryonic axis dorsalization at 10 uM treated at 3 hrs post-fertilization measured at 48 hrs; design: scale not given: the % may be the effect or the level left; outline: as §1
[15] = species: Mus musculus; assay: Inhibition of BMPR1-mediated Smad-8 phosphorylation in BMP4-stimulated mouse BMPR2 deficient PASMC at 4 uM treated 30 mins before BMP4 measured after 30 mins by immunoblot analysis
[16] = species: Danio rerio; assay: Inhibition of BMPR1 in zebrafish assessed as severity of embryonic axis dorsalization at 10 uM treated continuously from 4 hrs post-fertilization measured after 48 hrs; design: scale not given: the % may be the effect or the level left
[17] = (§6) Inhibition of BMPR1-mediated Smad-5 phosphorylation in BMP4-stimulated mouse PASMC treated 30 mins before BMP4 challenge measured after 30 mins by immunoblot analysis; outline: as §4
[18] = species: Mus musculus; assay: as §6; outline: as §4
[19] = species: Danio rerio; assay: Inhibition of BMPR1 in zebrafish assessed as penetrance of mild embryonic axis dorsalization at 10 uM treated at 2 to 6 hrs post-fertilization measured at 48 hrs; design: scale not given: the % may be the effect or the level left; outline: as §1
[20] = species: Mus musculus; assay: Inhibition of BMPR1-mediated Smad-1 phosphorylation in BMP6-stimulated mouse PASMC at 4 uM treated 30 mins before BMP6 challenge measured after 30 mins by immunoblot analysis; outline: as §5
[21] = species: Mus musculus; assay: Inhibition of ALK3-mediated Smad-5 phosphorylation in BMPR2 deficient mouse PASMC at 10 uM by immunoblot analysis
Outline: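 BMPR-II–deficient mouse PASMCs (RPMI, 10% FBS) transiently transfected with constitutively active ALK2, ALK3 or ALK6 cDNA, or plasmid-only control. Incubated with or without compound (10 µM). Extracts lysed in SDS buffer, run on SDS-PAGE and immunoblotted for phospho-SMAD1/5/8; quantitated by phosphorimager.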

[22] = species: Mus musculus; assay: Inhibition of BMPR1-mediated Smad-5 phosphorylation in BMP2-stimulated mouse PASMC at 4 uM treated 30 mins before BMP2 challenge measured after 30 mins by immunoblot analysis
Outline: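 Wild-type mouse PASMCs were kept in RPMI with 0.5% FCS for 24 h. They were preincubated with compound or vehicle for 30 min, then stimulated for 30 min with recombinant BMP2, BMP4, BMP6 or BMP7 at 10 ng ml−1. Lysates in SDS buffer were immunoblotted with anti-phospho-SMAD1/5/8. Total SMAD1 and α-tubulin served as loading controls, and bands were quantified by phosphorimager.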

[23] = species: Danio rerio; assay: Inhibition of BMPR1 in zebrafish assessed as severity of embryonic axis dorsalization at 10 uM treated continuously from 2 hrs post-fertilization measured after 48 hrs; design: scale not given: the % may be the effect or the level left
[24] = species: Danio rerio; assay: Inhibition of BMPR1 in zebrafish assessed as penetrance of mild embryonic axis dorsalization at 10 uM treated continuously from 4 hrs post-fertilization measured after 48 hrs; design: scale not given: the % may be the effect or the level left; outline: as §1
[25] = tested on: Hep 3B2; assay: Inhibition of BMPR1-mediated Id1 mRNA expression in IL6-stimulated human Hep3B cells at 10 uM treated 30 mins before IL6 challenge measured after 6 hrs by qRT-PCR analysis; format: cell-based
Outline: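 Hep3B cells were grown in α-MEM with 10% FBS, then incubated 6 h in α-MEM with 1% fetal calf serum, with or without dorsomorphin and human IL-6 (100 ng ml−1). RNA was Trizol-extracted. Id1 mRNA was measured by qRT-PCR, normalized to 18S rRNA or β-actin mRNA. Triplicate measurements, mean ± s.d.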

In the case of `c1cc(-c2cnn3cc(-c4ccc(OCCN5CCCCC5)cc4)cnc23)ccn1` [DORSOMORPHIN], the Activity [1] is reported as 81%, the Activity [2] is reported as 5% and the Activity [3] is reported as “Non-toxic”. For the same compound, the Activity [4] was 100%, the IC50 [5] was 0.47 µM and the inhibition [6] was “Dose-dependent effect”. For the same compound, the Activity [7] was 0%, the inhibition [8] was “Active” and the Activity [9] was 22%. For the same compound, the Activity [10] was 0%, the inhibition [11] was “Active” and the Activity [12] was 42%. For the same compound, the inhibition [13] was “Active”, the Activity [14] was 3% and the inhibition [15] was “Active”. The Activity [16] was 0%, the IC50 [17] was 0.47 µM and the inhibition [18] was “Dose-dependent effect”. For the same compound, the Activity [19] was 17%, the inhibition [20] was “Active” and the inhibition [21] was “Active”. For the same compound, the inhibition [22] was “Active”, the Activity [23] was 100% and the Activity [24] was 0%. The inhibition [25] was “Active”.
